The subject of assay [1] is Rattus norvegicus. In words: Inhibition of ALR2 in 5-day STZ-induced diabetic Wistar rat model assessed as normalization of elevated sorbitol levels in sciatic nerves at 100 mg/kg/day, po for 5 days. It counts as functional, Sciatic nerve. More on the design: scale not given: the % may be the effect or the level left. The method in brief: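 STZ-diabetic male Wistar rats (ip 55 mg/kg) got compound po in 0.5% CMC-Na for 5 days. Sciatic nerve taken 6 h after last dose, boiled, homogenized in 6% perchloric acid and neutralized. Sorbitol read enzymatically with sorbitol dehydrogenase/NAD+ at pH 9.4, 60 min 37 °C, fluorescence ex 365/em 430 nm. Inhibition = (S-T)/(S-N)×100 against diabetic and nondiabetic controls.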

The target in assay [2] is Aldo-keto reductase family 1 member B1 (Rattus norvegicus, UniProt P07943). In words: Inhibition of Wistar rat lenses ALR2 by spectrophotometry. It counts as tissue-based, Lens of camera-type eye. In outline: (§1)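 ALR2 enzyme extract in 0.1 M sodium phosphate pH 6.2 with NADPH (0.25 mL of 0.10 mM) and compound diluted from DMSO, preincubated 10 min at 32 °C. Started with D,L-glyceraldehyde (0.25 mL of 10 mM, 1 mL total). Fall in A340 followed for 4 min, corrected for substrate-free rate. Screened at 10^-4 M. IC50 from at least four concentrations giving 20-80% inhibition, in triplicate, with 95% CL.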

Assay [3] relates to Rattus norvegicus. In words: Inhibition of ALR2 in 5-day STZ-induced diabetic Wistar rat model assessed as blood glucose levels at 100 mg/kg/day, po for 5 days (reference value: 22.2 +/- 2.62 mmol/L). Format: functional.
Assay [4] concerns the target Aldo-keto reductase family 1 member A1 (Rattus norvegicus, UniProt P51635). The experiment in a line: Inhibition of Wistar rat kidney ALR1 by spectrophotometry. In outline: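 ALR1 enzyme extract in 0.1 M sodium phosphate pH 7.2 with NADPH (0.25 mL of 0.12 mM) and compound diluted from DMSO, preincubated 10 min at 37 °C. Started with sodium D-glucuronate (0.25 mL of 20 mM, 1 mL total). Fall in A340 followed for 4 min, corrected for substrate-free rate. Screened at 10^-4 M. IC50 from at least four concentrations, 10^-4 to 10^-8 M, in triplicate.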

Assay [5] concerns the target Aldo-keto reductase family 1 member B1 (Rattus norvegicus) (UniProt P07943). In words: Inhibition of Wistar rat lenses ALR2 at 0.1 mM by spectrophotometry. Format: tissue-based. Conditions: Lens of camera-type eye. In outline: as §1
The subject of assay [6] is Aldehyde reductase, AKR1A1 (Rattus norvegicus). In words: Inhibition of Wistar rat kidney ALR1 at 0.1 mM by spectrophotometry.

The values that follow come from ChEMBL document CHEMBL1629534, “Acetic acid derivatives of 3,4-dihydro-2H-1,2,4-benzothiadiazine 1,1-dioxide as a novel class of potent aldose reductase inhibitors” (J Med Chem, 2010).

Sequence of Aldo-keto reductase family 1 member A1 (P51635 whole entry, looked up): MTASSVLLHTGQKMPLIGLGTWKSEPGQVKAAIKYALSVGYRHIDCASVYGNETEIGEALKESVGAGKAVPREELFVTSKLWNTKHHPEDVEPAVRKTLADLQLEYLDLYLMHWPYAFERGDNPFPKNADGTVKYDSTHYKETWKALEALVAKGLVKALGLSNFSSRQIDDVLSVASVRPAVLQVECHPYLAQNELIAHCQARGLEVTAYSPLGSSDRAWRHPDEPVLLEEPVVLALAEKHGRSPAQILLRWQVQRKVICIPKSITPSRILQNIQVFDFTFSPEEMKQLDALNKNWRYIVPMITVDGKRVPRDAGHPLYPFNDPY

Regarding `NC(=O)[C@@H]1C[C@]2(NC(=O)NC2=O)c2cc(F)ccc2O1` [FIDARESTAT], the figures for the Activity in assay [1] and in assay [3] were 100% and 18.5 mmol/L, respectively. Also, inhibition in assay [2] was half-maximal at 29 nM (IC50).
For the molecule `O=C(O)CN1CN(Cc2ccc(Br)cc2F)S(=O)(=O)c2cc(F)ccc21`, the 50% inhibitory concentration (IC50) (as a rule, the concentration at which inhibition is half-maximal) was 122 µM in assay [4] and 90 nM in assay [2]. The Activity in assay [1] is reported as 47.3%; in assay [3] it was 17.9 mmol/L.
In turn, `O=C(O)CN1CN(Cc2cccc([N+](=O)[O-])c2)c2ccccc2S1(=O)=O` yielded a half-inhibitory concentration (IC50) in assay [2] of 74500 nM.
As to `O=C(O)CN1CN(Cc2cc(F)c(F)cc2F)S(=O)(=O)c2ccccc21`, the IC50 in assay [2] was 111 nM.
`O=C(O)CN1CN(Cc2ccc(Br)cc2F)S(=O)(=O)c2ccccc21`: the concentration for half-maximal inhibition (IC50) in assay [4] was 70.3 µM; in assay [2], 125 nM.
Turning to `O=C(O)CN1CN(Cc2cccc([N+](=O)[O-])c2)S(=O)(=O)c2cc(F)ccc21`, the figures for the concentration for half-maximal inhibition (IC50) in assay [4] and in assay [2] were 61.9 µM and 108 nM, respectively. The results for the Activity in assay [1] and in assay [3] were 43.6% and 19.8 mmol/L, respectively.
`O=C(O)CN1CN(Cc2cccc([N+](=O)[O-])c2)S(=O)(=O)c2cc(Br)ccc21`: the IC50 in assay [4] was 103 µM; in assay [2], 116 nM.
As for `O=C(O)CN1CN(Cc2cc(F)c(F)cc2F)c2ccccc2S1(=O)=O`, the IC50 in assay [2] is 14000 nM.
As for `O=C(O)CN1CN(Cc2cc(F)c(F)cc2F)S(=O)(=O)c2cc(Cl)ccc21`, the figures for the IC50 in assay [4] and in assay [2] were 50.6 µM and 32 nM, respectively. In addition, the Activity in assay [1] came out at 61.5%; in assay [3], 17.9 mmol/L.
The corresponding values for `O=C(O)CN1CN(Cc2cc(F)c(F)cc2F)S(=O)(=O)c2cc(Br)ccc21` are 54.1 µM, 52 nM, 51.2% and 20.1 mmol/L.
As to `O=C(O)CN1CN(Cc2ccccc2)S(=O)(=O)c2ccccc21`, the concentration for half-maximal inhibition (IC50) in assay [2] amounted to 101000 nM.
`O=C(O)CN1CN(Cc2ccc(Br)cc2F)S(=O)(=O)c2cc(Cl)ccc21`: the half-maximal inhibitory concentration (IC50) was determined as 58.9 µM in assay [4] and 41 nM in assay [2]. For the same molecule, the Activity in assay [1] is 60.7%; in assay [3], 18.2 mmol/L.
With `O=C(O)CN1CN(Cc2ccc(C(F)(F)F)cc2)S(=O)(=O)c2cc(Br)ccc21`, the results for the half-inhibitory concentration (IC50) in assay [4] and in assay [2] were 110 µM and 674 nM, respectively.
`O=C(O)CN1CN(Cc2ccc(C(F)(F)F)cc2)c2ccccc2S1(=O)=O`: the inhibition (as a rule, the relative decrease from the control value, in per cent) in assay [5] is 41.3%.
Take `O=C(O)CN1CN(Cc2ccc(Br)cc2F)S(=O)(=O)c2cc(Br)ccc21`: the results for the concentration for half-maximal inhibition (IC50) in assay [4] and in assay [2] were 69.4 µM and 71 nM, respectively. For the same molecule, the Activity in assay [1] turned out to be 42.4%; in assay [3], 18.4 mmol/L.
In assay [2], `O=C(O)CN1CN(Cc2ccc(C(F)(F)F)cc2)S(=O)(=O)c2cc(Cl)ccc21` showed an IC50 of 595 nM. This molecule came in with an inhibition in assay [6] of 45%.
In the case of `O=C(O)CN1CN(Cc2cc(F)c(F)cc2F)S(=O)(=O)c2cc(F)ccc21`, the half-inhibitory concentration (IC50) in assay [4] is 80.9 µM; in assay [2] it was 66 nM. Besides, the results for the Activity in assay [1] and in assay [3] were 68.2% and 18.4 mmol/L, respectively.
In assay [2], `O=C(O)CN1CN(Cc2ccc(C(F)(F)F)cc2)S(=O)(=O)c2cc(F)ccc21` had a concentration for half-maximal inhibition (IC50) of 931 nM. This molecule gave an inhibition in assay [6] of 40%.
Turning to `O=C(O)CN1CN(Cc2ccc(Br)cc2F)c2ccccc2S1(=O)=O`, half-maximal inhibition in assay [2] (IC50) required 58400 nM.
As for `O=C(O)CN1CN(Cc2cccc([N+](=O)[O-])c2)S(=O)(=O)c2ccccc21`, the values for the concentration for half-maximal inhibition (IC50) in assay [4] and in assay [2] were 55.8 µM and 219 nM, respectively.
Turning to `O=C(O)CN1CN(Cc2ccc(C(F)(F)F)cc2)S(=O)(=O)c2ccccc21`, the concentration for half-maximal inhibition (IC50) in assay [2] stood at 975 nM. In addition, the inhibition in assay [6] turned out to be 42%.
`O=C(O)CN1CN(Cc2cccc([N+](=O)[O-])c2)S(=O)(=O)c2cc(Cl)ccc21`: the concentration for half-maximal inhibition (IC50) was 82.5 µM in assay [4] and 94 nM in assay [2]. Also, the Activity turned out to be 45% in assay [1] and 19.7 mmol/L in assay [3].
